Data on three molecules can be found in publication PMC9162962 (European Journal of Medicinal Chemistry, 2022).

Molecules are shown by their SMILES.

Data set [1] has as its target T1, SARS-CoV-2 M^pro (Severe acute respiratory syndrome coronavirus 2, UniProt P0DTD1). As to the kind of experiment: Mass spectrometry. To be noted: 2 μM protease, 15 μM compound, on ice 3 h. The format is binding. In short, it runs like this: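 Mpro–test compound mixture kept on ice for 3 h, then run on a quadrupole-TOF LC-MS/MS system. Raw mass signal deconvoluted to total intact protein mass to detect adduct formation. Protein was recombinant, E. coli-expressed.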

In data set [2] the target is T1, SARS-CoV-2 M^pro. Put plainly: Enzymatic reversibility assay. Type of data set: biochemical. The conditions noted are these: 10 μM Mpro, 100 μM compound, 180 min. Put shortly:
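Recombinant Mpro (10 μM), E. coli-expressed, held with 100 μM test compound for 180 min, then split into four portions given different numbers of ultrafiltration rounds. Retained protease diluted to 0.5 μM final; activity measured; triplicates averaged.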

Data set [3] has as its target T1, SARS-CoV-2 M^pro. Type of data set: biochemical.
Another data set has as its system MDCK cells. The conditions noted are these: MTT.
A further data set relates to Vero cells. To be noted: MTT.
Another data set relates to SARS-CoV-2. The conditions noted are these: lungs and nose of SARS-CoV-2 infected mice; cited from earlier work.

Take `NC(=S)N/N=C/c1ccc(-c2ccc(C(=O)O)c(O)c2)o1` [F8–B6, (E)-4-(5-((2-carbamothioylhydrazono)methyl)furan-2-yl)-2-hydroxybenzoic acid]: the “Covalent binding by LC-MS/MS” value on SARS-CoV-2 M^pro [1] is recorded as “covalently bonded”. The “Reversibility of inhibition after ultrafiltration” value on SARS-CoV-2 M^pro [2] is given as “reversible inhibitor”. For the same molecule, the “Mechanism of inhibition (overall, kinetic and mass spectrometry studies)” value on SARS-CoV-2 M^pro [3] is “reversible covalent inhibitor”. On SARS-CoV-2 M^pro [3] (enzymatic kinetic assay, 3 h preincubation, varied substrate), the “Type of inhibition from Lineweaver-Burk plot” value is given as “non-competitive inhibitor”. Also, on SARS-CoV-2 M^pro [3] (incubation 5, 30, 180 min (Fig. S3A-C)), the “Effect of prolonged incubation on inhibition” value was “time-dependent increase of inhibition activity”.
As for `NC(=S)N/N=C/c1ccc(Cc2ccccc2)o1` [F8–B22, (E)-2-((5-benzylfuran-2-yl)methylene)hydrazine-1-carbothioamide], the “Cytotoxicity in MDCK cells” value in the data set with MDCK cells was “low cytotoxicity”. Also, the “Cytotoxicity in Vero cells” value with Vero cells was “low cytotoxicity”. The “Potency relative to initial compound F8” value at SARS-CoV-2 M^pro [3] (ratio of IC50 values) is listed as 13 fold.
For `Cc1ccc(NC(=O)c2ccc(CN3CCN(C)CC3)cc2)cc1Nc1nc(-c2cccnc2)cs1` [Masitinib], in the data set on SARS-CoV-2, the “Effect on coronavirus replication in infected mice” value is “block the replication of coronavirus in the lungs and nose”.
